Test results: ChEMBL document CHEMBL1156381, “Cacofurans A and B, new furanoditerpenes from a marine sponge” (J Nat Prod, 2001)
In brackets after ≈: the same amount, converted by molar mass. Activity calls are given as the source filed them. The calls are words filed in the database; no cut-off is given here.

Key:
Bacillus cereus = experiment: Antibacterial activity against Bacillus cereus; format: functional, organism-based
Escherichia coli = experiment: Antibacterial activity against Escherichia coli; format: functional, organism-based
[1] = Toxicity in sea urchin egg assessed as inhibition of development of fertilized egg by light microscopy; parameters: species or system Tripneustes gratilla
How it was run: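 Eggs and sperm were collected from mature Tripneustes gratilla specimens for the fertilized-egg development assay.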

Staphylococcus aureus = experiment: Antibacterial activity against methicillin-resistant Staphylococcus aureus; format: functional, organism-based
[2] = Cytotoxicity against rat NBT2 cells assessed as cell survival at 10 ug/mL after 16 hrs by phase contrast microscope; format: functional; settings: NBT2, 16 h, read-out: Activity
How it was run: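 Rat bladder epithelial carcinoma NBT-II cells were exposed to 10 μg/mL test agent. Phase contrast images of control and treated cells were recorded after 16 h on an image-based high content imaging workstation.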

NBT2 = experiment: Disruption of actin cytoskeleton in rat NBT2 cells at 10 ug/mL after 16 hrs by TMR-phalloidin imaging analysis; format: functional, cell-based
How it was run: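 NBT-II rat bladder epithelial carcinoma cells were treated at 10 μg/mL. Cells were then permeabilized and stained with TMR-phalloidin to image the actin cytoskeleton, with control cells for comparison.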

K562 = experiment: Cytotoxicity against human K562 cells; format: functional, cell-based
P388 = experiment: Cytotoxicity against mouse P388 cells; format: functional, cell-based

Compound | Activity (Bacillus cereus) | Activity (Escherichia coli) | IC50 [1] [µg/mL] | Activity (Staphylococcus aureus) | viability at 10 µg/mL [2] [%] | Activity (NBT2) | IC50 (K562) [µg/mL] | IC50 (P388) [µg/mL]
CC(=O)O[C@@H](Cc1ccoc1)[C@@H]1[C@@]23CCCC(C)(C)[C@@H]2CC[C@]1(C)OC3 [CACOFURAN A] | inactive | inactive | 0.5 (≈ 1.39 µM) | inactive | 50 | Active | > 1 | > 1
CC1(C)CCC[C@@]23CO[C@@](C)(CC[C@@H]12)[C@@H]3[C@@H](O)Cc1ccoc1 [CACOFURAN B] | inactive | inactive | 5 (≈ 15.7 µM) | inactive | 50 | Active | > 1 | > 1
